Results reported in ChEMBL document CHEMBL2384977, “Synthesis and biological evaluation of novel styryl benzimidazole derivatives as probes for imaging of neurofibrillary tangles in Alzheimer's disease” (Bioorg Med Chem, 2013).

Experiments:
Brain = test: Ratio of drug level in ddY mouse brain at 13.2 to 20.6 kBq, iv measured at 2 mins to drug level in ddY mouse brain at 13.2 to 20.6 kBq, iv measured at 60 mins; type: ADME, organism-based; conditions: in vivo
Outline: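 Tail-vein injection of the 125I tracer (13.2–20.6 kBq, saline with ethanol) into male 5-week-old ddY mice. The ratio is brain uptake (%ID/g) at 2 min divided by brain uptake at 60 min, from groups of 5 animals.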

Homo sapiens = species: Homo sapiens; test: Selectivity ratio of Kd(app) for amyloid beta (1 to 42) (unknown origin) aggregates to Kd(app) for recombinant human tau (441 amino acid residues) aggregates
Outline: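 Human 441-aa tau, expressed in E. coli, was aggregated at 1 mg/mL (MES pH 6.8, 0.1 mg/mL heparin, 37 °C, 3 days, shaking). Aβ1–42 was aggregated at 0.25 mg/mL (PBS pH 7.4, 37 °C, 42 h). Aggregates were incubated 30 min at room temperature with ligand, and fluorescence read at ex 440 nm, em 510 nm (tau) or 480 nm (Aβ). Apparent Kd came from saturation curves over six independent experiments, and the ratio is Kd(Aβ)/Kd(tau).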

[1] = biological target: Amyloid-beta precursor protein (Homo sapiens, UniProt P05067); test: Binding affinity to amyloid beta (1 to 42) (unknown origin) aggregates assessed as apparent dissociation constant after 30 mins by fluorescence spectroscopic analysis; conditions: read-out: Kd(app)
Outline: (§1)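 Tau: human 441-aa tau expressed in E. coli, aggregated at 1 mg/mL in MES buffer pH 6.8 with 0.1 mg/mL heparin, 37 °C for 3 days with shaking. Abeta1-42 aggregated at 0.25 mg/mL in PBS pH 7.4, 37 °C for 42 h with shaking. Aggregates at final 10 µg/mL were incubated with ligand (final 0.02–10 µM) for 30 min at room temperature. Apparent Kd was taken from fluorescence saturation curves at ex 440 nm, em 510 nm (tau) or em 480 nm (Abeta). Mean ± SEM of six independent experiments.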

[2] = biological target: Microtubule-associated protein tau (Homo sapiens, UniProt P10636); test: Binding affinity to recombinant human tau (441 amino acid residues) aggregates expressed in Escherichia coli assessed as apparent dissociation constant after 30 mins by fluorescence spectroscopic analysis; conditions: read-out: Kd(app); outline: as §1
Microtubule-associated protein tau, sequence (P10636 whole entry): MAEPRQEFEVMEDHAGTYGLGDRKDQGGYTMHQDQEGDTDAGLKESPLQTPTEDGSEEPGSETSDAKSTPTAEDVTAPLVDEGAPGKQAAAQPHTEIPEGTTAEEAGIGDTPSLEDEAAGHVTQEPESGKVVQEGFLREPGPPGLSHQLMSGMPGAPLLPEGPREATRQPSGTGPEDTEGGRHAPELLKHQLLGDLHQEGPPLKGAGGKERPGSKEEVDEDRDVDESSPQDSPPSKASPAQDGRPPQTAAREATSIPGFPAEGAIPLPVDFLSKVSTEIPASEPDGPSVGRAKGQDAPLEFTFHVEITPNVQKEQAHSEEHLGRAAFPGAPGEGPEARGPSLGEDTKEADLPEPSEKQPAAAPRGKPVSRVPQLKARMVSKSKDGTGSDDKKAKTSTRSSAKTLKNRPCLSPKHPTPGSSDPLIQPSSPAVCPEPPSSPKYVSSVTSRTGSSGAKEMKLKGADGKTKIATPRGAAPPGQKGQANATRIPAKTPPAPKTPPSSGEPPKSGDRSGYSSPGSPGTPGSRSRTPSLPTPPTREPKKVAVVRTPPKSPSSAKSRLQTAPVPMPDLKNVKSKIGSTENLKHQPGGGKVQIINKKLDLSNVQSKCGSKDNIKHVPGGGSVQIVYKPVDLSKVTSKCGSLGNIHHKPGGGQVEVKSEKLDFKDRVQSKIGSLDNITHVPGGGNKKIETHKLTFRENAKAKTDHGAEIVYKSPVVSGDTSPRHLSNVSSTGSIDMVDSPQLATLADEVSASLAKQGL

Amyloid-beta precursor protein, sequence (P05067 whole entry): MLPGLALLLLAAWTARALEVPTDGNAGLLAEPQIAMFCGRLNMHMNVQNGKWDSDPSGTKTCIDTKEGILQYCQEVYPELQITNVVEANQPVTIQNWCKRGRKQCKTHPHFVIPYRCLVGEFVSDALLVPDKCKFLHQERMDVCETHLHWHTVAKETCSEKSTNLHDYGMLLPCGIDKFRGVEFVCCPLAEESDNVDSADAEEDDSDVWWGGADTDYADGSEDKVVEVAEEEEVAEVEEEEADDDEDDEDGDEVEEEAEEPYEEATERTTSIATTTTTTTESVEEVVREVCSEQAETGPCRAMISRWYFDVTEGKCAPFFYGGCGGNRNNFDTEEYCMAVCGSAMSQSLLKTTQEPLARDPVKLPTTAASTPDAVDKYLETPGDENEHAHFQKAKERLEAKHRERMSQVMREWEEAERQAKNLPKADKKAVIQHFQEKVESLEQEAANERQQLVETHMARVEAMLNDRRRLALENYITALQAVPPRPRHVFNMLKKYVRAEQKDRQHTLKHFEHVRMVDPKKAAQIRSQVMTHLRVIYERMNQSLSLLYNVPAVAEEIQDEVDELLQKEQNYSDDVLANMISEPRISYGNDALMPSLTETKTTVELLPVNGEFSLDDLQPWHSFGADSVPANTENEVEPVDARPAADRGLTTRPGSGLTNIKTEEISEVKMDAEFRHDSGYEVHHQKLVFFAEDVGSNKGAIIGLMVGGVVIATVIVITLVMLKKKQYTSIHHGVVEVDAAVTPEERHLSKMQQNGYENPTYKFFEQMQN

| Ratio (Brain) | Selectivity ratio (Homo sapiens) | Kd [1] | Kd [2] | Structure (SMILES) |
| --- | --- | --- | --- | --- |
| 0.3 | – | – | – | Nc1ccc(/N=N/c2nc3ccc([125I])cc3s2)cc1 |
| – | 0.93 | 420 nM | 450 nM | CNc1ccc(/C=C/c2nc3ccc(I)cc3[nH]2)cc1 |
